Data on 13 molecules can be found in ChEMBL document CHEMBL1152212, “Docking study, synthesis, and in vitro evaluation of fluoro-MADAM derivatives as SERT ligands for PET imaging” (Bioorg Med Chem, 2008).

Structures are written as SMILES. pKi: −log10 of the molar value.

In series [1] the target is T1, Sodium-dependent serotonin transporter (Rattus norvegicus, UniProt P31652).
The target of series [2] is Sodium-dependent noradrenaline transporter (Homo sapiens, UniProt P23975). The series can be described thus: Displacement of [3H]nisoxetine from human cloned NET expressed in HEK293 cells. It counts as cell-based. On the technique in general: Loss of bound radioactivity is the signal in a displacement assay; it reports binding, not function.
Sodium-dependent noradrenaline transporter, sequence (P23975 whole entry): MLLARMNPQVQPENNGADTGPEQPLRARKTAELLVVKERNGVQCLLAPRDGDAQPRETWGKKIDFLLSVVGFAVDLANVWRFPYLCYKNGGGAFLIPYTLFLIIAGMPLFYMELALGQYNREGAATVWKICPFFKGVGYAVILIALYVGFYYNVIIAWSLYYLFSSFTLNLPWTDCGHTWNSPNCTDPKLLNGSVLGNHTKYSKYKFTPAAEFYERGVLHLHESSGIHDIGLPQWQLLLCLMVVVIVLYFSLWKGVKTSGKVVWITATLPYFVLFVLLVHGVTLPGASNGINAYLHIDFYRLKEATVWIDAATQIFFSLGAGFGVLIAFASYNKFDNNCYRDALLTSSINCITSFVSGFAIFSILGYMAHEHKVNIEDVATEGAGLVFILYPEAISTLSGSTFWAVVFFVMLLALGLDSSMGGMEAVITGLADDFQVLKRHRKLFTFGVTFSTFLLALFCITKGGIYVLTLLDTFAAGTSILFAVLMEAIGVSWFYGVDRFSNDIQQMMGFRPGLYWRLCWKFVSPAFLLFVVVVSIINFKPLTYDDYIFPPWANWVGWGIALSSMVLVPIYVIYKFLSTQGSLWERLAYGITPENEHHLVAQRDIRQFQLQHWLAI
Series [3] has as its target Sodium-dependent dopamine transporter (Homo sapiens, UniProt Q01959). The series can be described thus: Displacement of [3H]GBR-12935 from human cloned DAT expressed in HEK293 cells. It counts as cell-based.
Series [4] is described as follows: Partition coefficient, log P in n-octanol/0.02 M phosphate buffer at pH 7.4. It counts as physicochemical.
Series [5] concerns the target T1, Sodium-dependent serotonin transporter. Put plainly: Displacement of [3H]MADAM from SERT in rat brain cortex membrane. Format: cell membranes. Summed up:
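Paroxetine defined nonspecific binding. Bound radioactivity was collected by GF/B filtration with an ice-cold wash and beta-counted. IC50 was read graphically and Ki derived by Cheng-Prusoff. Samples run in duplicate; values are the mean of four determinations.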

Series [6] has the same target. Put plainly: Displacement of [125I]IDAM from SERT in rat brain cortex membrane. It counts as cell membranes.
A short description of series [7]: Partition coefficient, log P at pH 7.4 by reverse-phase HPLC. Particulars: octanol/water, read-out: logP. It counts as physicochemical. The method, boiled down:
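Indirect log P7.4 from retention time (triplicate) on a C-18 column (5 µm, 4.6 × 150 mm) eluted with methanol/0.1 M phosphate buffer pH 7.4 (50/50) at 1 mL/min. Calibrated against seven standards dissolved in mobile phase: quinoline, phenol, benzamide, chlorpromazine, hexachlorobenzene, ADAM and MADAM. Calibration equation: y = 1.438·Ln(retention time) – 0.7301, R² 0.93.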

Sodium-dependent dopamine transporter, sequence (Q01959 whole entry): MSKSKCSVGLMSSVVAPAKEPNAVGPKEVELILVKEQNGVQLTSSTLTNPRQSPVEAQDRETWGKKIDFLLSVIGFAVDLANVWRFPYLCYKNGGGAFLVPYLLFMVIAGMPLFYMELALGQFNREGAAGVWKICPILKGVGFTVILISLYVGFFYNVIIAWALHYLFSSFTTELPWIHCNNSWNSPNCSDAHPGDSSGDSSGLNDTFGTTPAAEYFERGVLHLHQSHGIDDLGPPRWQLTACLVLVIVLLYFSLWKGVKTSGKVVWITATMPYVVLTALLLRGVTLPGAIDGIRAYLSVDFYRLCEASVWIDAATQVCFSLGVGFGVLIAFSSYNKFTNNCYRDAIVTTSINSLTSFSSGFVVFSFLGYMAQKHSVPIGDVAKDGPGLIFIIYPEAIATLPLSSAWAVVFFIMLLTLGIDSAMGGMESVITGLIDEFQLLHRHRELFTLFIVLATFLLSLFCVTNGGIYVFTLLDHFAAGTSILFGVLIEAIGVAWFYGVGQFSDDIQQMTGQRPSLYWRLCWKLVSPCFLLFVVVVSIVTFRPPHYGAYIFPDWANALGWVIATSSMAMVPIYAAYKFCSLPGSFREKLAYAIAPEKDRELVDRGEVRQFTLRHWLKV
T1 sequence (P31652 whole entry): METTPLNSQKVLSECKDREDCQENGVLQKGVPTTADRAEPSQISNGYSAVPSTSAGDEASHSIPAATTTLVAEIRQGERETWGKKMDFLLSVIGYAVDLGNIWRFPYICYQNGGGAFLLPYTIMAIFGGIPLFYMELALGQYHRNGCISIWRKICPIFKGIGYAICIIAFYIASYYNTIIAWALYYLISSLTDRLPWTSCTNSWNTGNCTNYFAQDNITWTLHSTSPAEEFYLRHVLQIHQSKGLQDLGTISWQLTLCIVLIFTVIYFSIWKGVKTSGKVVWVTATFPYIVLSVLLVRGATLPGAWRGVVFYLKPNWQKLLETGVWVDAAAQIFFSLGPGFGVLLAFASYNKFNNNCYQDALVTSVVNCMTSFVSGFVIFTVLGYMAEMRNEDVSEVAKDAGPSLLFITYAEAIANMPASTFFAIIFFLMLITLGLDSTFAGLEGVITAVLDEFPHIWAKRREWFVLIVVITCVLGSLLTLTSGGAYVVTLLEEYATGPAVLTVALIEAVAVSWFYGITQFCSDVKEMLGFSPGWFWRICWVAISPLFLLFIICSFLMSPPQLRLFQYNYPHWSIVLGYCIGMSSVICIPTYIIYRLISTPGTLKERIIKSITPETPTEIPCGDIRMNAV

For the molecule `CN(C)Cc1ccccc1Sc1ccc(I)cc1CO`, the negative logarithm of the Ki (pKi) (usually the negative decadic logarithm of the Ki, by convention in mol/L) in series [1] was 10.00.
`Cc1ccc(Sc2ccccc2CN(C)C)c(N)c1`: the negative logarithm of the Ki (pKi) in series [2] is 6.49; in series [3] it was < 6.00. In addition, in series [4], the pH-dependent lipophilicity (logD) (in general, lipophilicity at a set pH, counting ionised and neutral species) turned out to be 2.46.
Consider `CN(C)Cc1ccccc1Sc1ccc(I)cc1N`, for which the log distribution coefficient (logD) in series [4] came out at 2.52.
Regarding `CNCc1ccccc1Sc1ccc(C)cc1NCc1ccc(F)cc1`, the pKi in series [2] was < 6.00; in series [3], < 5.70; in series [5], < 7.00.
Regarding `CNCc1ccccc1Sc1ccc(C)cc1NC(=O)c1ccc(F)cc1`, the pKi in series [2] was < 5.60; in series [3], < 6.00; in series [5] it was < 6.30.
Molecule `CN(C)Cc1ccccc1Sc1ccc(Br)cc1NC(=O)c1ccc(F)cc1` showed a negative logarithm of the Ki (pKi) in series [6] of 8.10.
On the same count and under the same terms, the value for `CN(C)Cc1ccccc1Sc1ccccc1NC(=O)c1ccc(F)cc1` was 7.47; that for `CN(C)Cc1ccccc1Sc1ccc(Cl)cc1NC(=O)c1ccc(F)cc1` was 9.05.
Take `Cc1ccc(Sc2ccccc2CN(C)C)c(NCc2ccc([N+](=O)[O-])cc2)c1`: the values for the pKi in series [2], in series [3] and in series [5] were < 5.72, < 6.00 and 7.22, respectively.
As to `Cc1ccc(Sc2ccccc2CN(C)C)c(NCc2ccc(F)cc2)c1`, the values for the pKi in series [2], in series [3] and in series [5] were < 5.92, < 5.82 and 8.00, respectively. The chromatographic logD in series [7] was 4.7.
Take `Cc1ccc(Sc2ccccc2CN(C)C)c(NC(=O)c2ccc([N+](=O)[O-])cc2)c1`: the negative-log Ki (pKi) in series [2] is < 6.00; in series [3], < 6.00; in series [5], < 7.00.
For `CN(C)Cc1ccccc1Sc1ccc(I)cc1NC(=O)c1ccc(F)cc1`, the pKi in series [6] is 6.71.
On to `Cc1ccc(Sc2ccccc2CN(C)C)c(NC(=O)c2ccc(F)cc2)c1`, for which the figures for the pKi in series [2], in series [3] and in series [5] were < 5.28, < 6.00 and 7.84, respectively. For the same molecule, in series [7], the chromatographic logD is 2.99.
